Laboratory results from ChEMBL document CHEMBL1140100, “Flexible cyclic ethers/polyethers as novel P2-ligands for HIV-1 protease inhibitors: design, synthesis, biological evaluation, and protein-ligand X-ray studies” (J Med Chem, 2008).

Key:
[1] = system: Human immunodeficiency virus 1; assay: Antiviral activity against multidrug-resistant HIV1 with protease L10I, K14R, R41K, M46L, I54V, L63P, A71V, V82A, L90M, I93L mutation in phytohemagglutininin-activated PBMC assessed as inhibition of p24Gag protein production; format: functional, organism-based
In short: (§1)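 Clinical HIV-1 isolates (ERS104pre as wild-type reference; multidrug-resistant isolates with the listed protease substitutions relative to consensus type B) were tested in phytohemagglutinin-activated human peripheral blood mononuclear cells. The endpoint was inhibition of p24Gag protein production, and IC50 was determined in triplicate.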

[2] = system: Human immunodeficiency virus 1; assay: Antiviral activity against HIV1 ERS104 with protease L63P mutation in phytohemagglutininin-activated PBMC assessed as inhibition of p24G protein production; format: functional, organism-based; in short: as §1
[3] = system: Human immunodeficiency virus 1; assay: Antiviral activity against multidrug-resistant HIV1/C with protease mutation in phytohemagglutininin-activated PBMC assessed as inhibition of p24G protein production; format: functional, organism-based
[4] = system: Human immunodeficiency virus 1; assay: Antiviral activity against multidrug-resistant HIV1 with protease L10I, K14R, L33I, M36I, M46I, F53I, K55R, I62V, L63P, A71V, G73S, V82A, L90M, I93L mutation in phytohemagglutininin-activated PBMC assessed as inhibition of p24G protein production; format: functional, organism-based; in short: as §1
[5] = system: Human immunodeficiency virus 1; assay: Antiviral activity against multidrug-resistant HIV1/A with protease mutation in phytohemagglutininin-activated PBMC assessed as inhibition of p24G protein production; format: functional, organism-based
[6] = system: Human immunodeficiency virus 1; assay: Antiviral activity against multidrug-resistant HIV1 with protease L10I, V11I, T12E, I15V, L19I, R41K, M46L, L63P, A71T, V82A, L90M mutation in phytohemagglutininin-activated PBMC assessed as inhibition of p24G protein production; format: functional, organism-based; in short: as §1
[7] = system: Human immunodeficiency virus 1; assay: Antiviral activity against multidrug-resistant HIV1 with protease L10I, K43T, M46L, I54V, L63P, A71V, V82A, L90M, Q92K mutation in phytohemagglutininin-activated PBMC assessed as inhibition of p24G protein production; format: functional, organism-based; in short: as §1
[8] = system: Human immunodeficiency virus 1; assay: Antiviral activity against multidrug-resistant HIV1 with protease L10I, L24I, I33F, E35D, M36I, N37S, M46L, I54V, R57K, I62V, L63P, A71V, G73S, V82A mutation in phytohemagglutininin-activated PBMC assessed as inhibition of p24G protein production; format: functional, organism-based; in short: as §1
[9] = system: Human immunodeficiency virus 1; assay: Antiviral activity against HIV1 LAI in human MT2 cells assessed as inhibition of virus-induced cytopathic effect; format: functional, organism-based; conditions: Human immunodeficiency virus 1, LAI
[10] = target: Protease (Human immunodeficiency virus 1, UniProt Q9YQ12); assay: Inhibition of HIV1 protease
[11] = read-out: ID50 (the source's name)

Protease, sequence (Q9YQ12 whole entry): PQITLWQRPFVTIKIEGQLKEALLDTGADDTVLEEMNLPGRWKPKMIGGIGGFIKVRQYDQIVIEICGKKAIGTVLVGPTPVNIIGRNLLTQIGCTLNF

Q: Which IC50 [1] does the source give for CC(C)CN(C[C@@H](O)[C@H](Cc1ccccc1)NC(=O)O[C@H]1CCOC1)S(=O)(=O)c1ccc(N)cc1 here?
A: Its IC50 is 290 nM.

Q: What about the IC50 [2] of the same compound?
A: The IC50 was 33 nM.

Q: What about the IC50 [3] of the same compound?
A: The IC50 was 230 nM.

Q: What about the IC50 [4] of the same compound?
A: The IC50 was 320 nM.

Q: What about the IC50 [5] of the same compound?
A: The IC50 was 100 nM.

Q: What about the IC50 [6] of the same compound?
A: The IC50 was 340 nM.

Q: What about the IC50 [7] of the same compound?
A: The IC50 was 300 nM.

Q: And the IC50 [8]?
A: The IC50 was 430 nM.

Q: With CC(C)CN(C[C@@H](O)[C@H](Cc1ccccc1)NC(=O)O[C@H]1CO[C@H]2OCC[C@H]21)S(=O)(=O)c1ccc(N)cc1 as the compound, how does the IC50 [1] read?
A: The IC50 was 4 nM.

Q: And the IC50 [2]?
A: Its IC50 is 3.5 nM.

Q: What about the IC50 [4] of the same compound?
A: The IC50 was 26 nM.

Q: What about the IC50 [5] of the same compound?
A: Its IC50 is 3 nM.

Q: And the IC50 [9, 11]?
A: Its IC50 is 1.6 nM.

Q: Which IC50 ([9]; read-out: IC50) does the source give for COc1ccc(S(=O)(=O)N(CC(C)C)C[C@@H](O)[C@H](Cc2ccccc2)NC(=O)OC2COCCS(=O)(=O)CCOC2)cc1 here?
A: The IC50 was > 1000 nM.

Q: And the Ki [10]?
A: Its Ki is 1.9 nM.

Q: How did the IC50 ([9]; read-out: IC50) turn out when COc1ccc(S(=O)(=O)N(CC(C)C)C[C@@H](O)[C@H](Cc2ccccc2)NC(=O)OC2COCCN(C)CCOC2)cc1 was run?
A: Its IC50 is > 1000 nM.

Q: What about the Ki [10] of the same compound?
A: Its Ki is 19 nM.

Q: Which Ki [10] does the source give for COc1ccc(S(=O)(=O)N(CC(C)C)C[C@@H](O)[C@H](Cc2ccccc2)NC(=O)O[C@H]2CCCOCOC2)cc1 here?
A: Its Ki is 0.15 nM.

Q: How did the IC50 [9, 11] turn out when COc1ccc(S(=O)(=O)N(CC(C)C)C[C@@H](O)[C@H](Cc2ccccc2)NC(=O)O[C@H]2CO[C@H]3OCC[C@H]32)cc1 was run?
A: Its IC50 is 1.2 nM.

Q: How did the IC50 [1] turn out when COc1ccc(S(=O)(=O)N(CC(C)C)C[C@@H](O)[C@H](Cc2ccccc2)NC(=O)O[C@@H]2CCOCOC2)cc1 was run?
A: The IC50 was 220 nM.

Q: What about the IC50 [2] of the same compound?
A: Its IC50 is 20 nM.

Q: And the IC50 [3]?
A: The IC50 was 210 nM.

Q: And the IC50 [4]?
A: The IC50 was 340 nM.

Q: And the IC50 [5]?
A: The IC50 was 20 nM.

Q: And the IC50 [6]?
A: The IC50 was 360 nM.

Q: What about the IC50 ([9]; read-out: IC50) of the same compound?
A: Its IC50 is 4.9 nM.

Q: What about the IC50 [7] of the same compound?
A: Its IC50 is 250 nM.

Q: What about the IC50 [8] of the same compound?
A: Its IC50 is 500 nM.

Q: With COc1ccc(S(=O)(=O)N(CC(C)C)C[C@@H](O)[C@H](Cc2ccccc2)NC(=O)OC2CCCCCC2)cc1 as the compound, how does the Ki [10] read?
A: Its Ki is 27 nM.

Q: How did the Ki [10] turn out when COc1ccc(S(=O)(=O)N(CC(C)C)C[C@@H](O)[C@H](Cc2ccccc2)NC(=O)OC2COCCOCCOC2)cc1 was run?
A: Its Ki is 16 nM.

Q: With COc1ccc(S(=O)(=O)N(CC(C)C)C[C@@H](O)[C@H](Cc2ccccc2)NC(=O)O[C@@H]2CCCCOC2)cc1 as the compound, how does the Ki [10] read?
A: Its Ki is 0.81 nM.

Q: With COc1ccc(S(=O)(=O)N(CC(C)C)C[C@@H](O)[C@H](Cc2ccccc2)NC(=O)O[C@H]2CCCOCC2)cc1 as the compound, how does the Ki [10] read?
A: The Ki was 0.74 nM.

Q: Which IC50 ([9]; read-out: IC50) does the source give for COc1ccc(S(=O)(=O)N(CC(C)C)C[C@@H](O)[C@H](Cc2ccccc2)NC(=O)OC2COCCOCOCCOC2)cc1 here?
A: Its IC50 is > 1000 nM.

Q: What about the Ki [10] of the same compound?
A: Its Ki is 6.3 nM.

Q: COc1ccc(S(=O)(=O)N(CC(C)C)C[C@@H](O)[C@H](Cc2ccccc2)NC(=O)OC2COCCOCCOCCOC2)cc1 was tested. Which Ki [10] did it give?
A: Its Ki is 33 nM.

Q: COc1ccc(S(=O)(=O)N(CC(C)C)C[C@@H](O)[C@H](Cc2ccccc2)NC(=O)O[C@@H]2CCCOCOC2)cc1 was tested. Which Ki [10] did it give?
A: Its Ki is 0.16 nM.

Q: Which results are given for COc1ccc(S(=O)(=O)N(CC(C)C)C[C@@H](O)[C@H](Cc2ccccc2)NC(=O)O[C@H]2CCOCOC2)cc1?
A: IC50 ([9]; read-out: IC50): 30 nM; Ki [10]: 0.16 nM

Q: What does the source list for COc1ccc(S(=O)(=O)N(CC(C)C)C[C@@H](O)[C@H](Cc2ccccc2)NC(=O)OC2COCOC2)cc1?
A: IC50 [1]: 64 nM; IC50 [2]: 6 nM; IC50 [3]: 160 nM; IC50 [4]: 230 nM; IC50 [5]: 13 nM; IC50 [6]: 300 nM; IC50 ([9]; read-out: IC50): 3.4 nM; IC50 [7]: 110 nM; Ki [10]: 0.041 nM; IC50 [8]: 330 nM

Q: How did the IC50 [1] turn out when CC(C)(C)NC(=O)[C@@H]1CN(Cc2cccnc2)CCN1C[C@@H](O)C[C@@H](Cc1ccccc1)C(=O)N[C@H]1c2ccccc2C[C@H]1O was run?
A: Its IC50 is > 1000 nM.

Q: And the IC50 [2]?
A: Its IC50 is 26 nM.

Q: What about the IC50 [3] of the same compound?
A: Its IC50 is > 1000 nM.

Q: What about the IC50 [4] of the same compound?
A: The IC50 was > 1000 nM.

Q: What about the IC50 [5] of the same compound?
A: The IC50 was > 1000 nM.

Q: What about the IC50 [6] of the same compound?
A: The IC50 was 290 nM.

Q: What about the IC50 [7] of the same compound?
A: Its IC50 is > 1000 nM.

Q: What about the IC50 [8] of the same compound?
A: Its IC50 is > 1000 nM.

Q: How did the IC50 [1] turn out when CC(C)c1nc(CN(C)C(=O)N[C@H](C(=O)N[C@@H](Cc2ccccc2)C[C@H](O)[C@H](Cc2ccccc2)NC(=O)OCc2cncs2)C(C)C)cs1 [RITONAVIR] was run?
A: The IC50 was > 1000 nM.

Q: What about the IC50 [2] of the same compound?
A: Its IC50 is 34 nM.

Q: And the IC50 [3]?
A: The IC50 was > 1000 nM.

Q: What about the IC50 [4] of the same compound?
A: The IC50 was > 1000 nM.

Q: And the IC50 [5]?
A: The IC50 was > 1000 nM.

Q: And the IC50 [6]?
A: Its IC50 is > 1000 nM.

Q: And the IC50 [7]?
A: Its IC50 is > 1000 nM.

Q: What about the IC50 [8] of the same compound?
A: The IC50 was > 1000 nM.
